# Assay results as given in ChEMBL document CHEMBL1123129, “Hypolipidemic activity of indan-1,3-dione derivatives in rodents” (J Med Chem, 1985).
# Experiments:
# [1] = In Vitro evaluation for the CF1 liver enzyme activity on Acyl cholesterol acyltransferase at concentration 50 uM
# Summary of the method: (§1)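 Liver was taken from CF1 male mice and made into 10% homogenates, which were incubated with test compound at 50, 100 or 200 µM. Each enzyme was assayed by its literature method, and protein was measured by Lowry. N = 6. Activity is expressed as % of untreated control ± SD.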
# Mus musculus [2] = species on record: Mus musculus; experiment: In Vitro evaluation for the CF1 liver enzyme activity on Mitochondrial citrate exchange at concentration 50 uM; type: functional
# Summary of the method: (§2)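 Mouse liver enzymes assayed in vitro on 10% homogenates of CF1 male mouse liver, with test drug added at 50–200 μM. Each enzyme follows a published procedure. Protein is measured by Lowry. Activity is given as % of untreated control (X ± SD, N = 6).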
# [3] = target: T1, Sterol O-acyltransferase 1 (Mus musculus) (UniProt Q61263); experiment: In Vivo effect for the hypolipidemic activity on Acyl-COA cholesterol acyltransferase in CF1 mice after 16 days of oral administration at a dose of 60 mg/kg; type: functional, organism-based; set-up: dose 60 mg/kg
# T1 sequence (whole entry): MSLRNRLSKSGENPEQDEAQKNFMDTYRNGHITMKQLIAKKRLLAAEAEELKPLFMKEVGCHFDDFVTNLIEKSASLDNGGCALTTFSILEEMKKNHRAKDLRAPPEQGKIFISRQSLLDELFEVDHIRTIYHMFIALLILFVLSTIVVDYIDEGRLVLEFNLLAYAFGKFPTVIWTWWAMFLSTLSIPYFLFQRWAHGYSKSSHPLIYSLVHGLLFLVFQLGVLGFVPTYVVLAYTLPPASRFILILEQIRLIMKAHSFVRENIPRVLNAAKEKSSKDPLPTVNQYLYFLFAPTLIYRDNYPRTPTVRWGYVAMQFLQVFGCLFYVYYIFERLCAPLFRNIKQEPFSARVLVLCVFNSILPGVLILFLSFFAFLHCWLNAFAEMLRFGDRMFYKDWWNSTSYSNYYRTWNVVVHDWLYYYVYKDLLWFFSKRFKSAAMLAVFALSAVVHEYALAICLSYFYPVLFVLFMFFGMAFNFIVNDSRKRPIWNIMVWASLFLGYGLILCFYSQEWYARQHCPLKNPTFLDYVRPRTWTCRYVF
# Summary of the method: (§3)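 CF1 male mice are dosed orally at 10–60 mg/kg per day for 16 days, with 1% CMC as the control vehicle. Liver is homogenized at 10% in 0.25 M sucrose + 0.001 M EDTA, pH 7.2. Enzymes are assayed by literature methods, with Lowry protein. Activity is given as % of control (X ± SD, N = 6), with p from Student's t test.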
# [4] = target: T2, ATP-citrate synthase (Mus musculus) (UniProt Q91V92); experiment: In Vitro evaluation for the CF1 liver enzyme activity on ATP-Citrate Lyase exchange at concentration 200 uM; summary of the method: as §1
# T2 sequence (whole entry): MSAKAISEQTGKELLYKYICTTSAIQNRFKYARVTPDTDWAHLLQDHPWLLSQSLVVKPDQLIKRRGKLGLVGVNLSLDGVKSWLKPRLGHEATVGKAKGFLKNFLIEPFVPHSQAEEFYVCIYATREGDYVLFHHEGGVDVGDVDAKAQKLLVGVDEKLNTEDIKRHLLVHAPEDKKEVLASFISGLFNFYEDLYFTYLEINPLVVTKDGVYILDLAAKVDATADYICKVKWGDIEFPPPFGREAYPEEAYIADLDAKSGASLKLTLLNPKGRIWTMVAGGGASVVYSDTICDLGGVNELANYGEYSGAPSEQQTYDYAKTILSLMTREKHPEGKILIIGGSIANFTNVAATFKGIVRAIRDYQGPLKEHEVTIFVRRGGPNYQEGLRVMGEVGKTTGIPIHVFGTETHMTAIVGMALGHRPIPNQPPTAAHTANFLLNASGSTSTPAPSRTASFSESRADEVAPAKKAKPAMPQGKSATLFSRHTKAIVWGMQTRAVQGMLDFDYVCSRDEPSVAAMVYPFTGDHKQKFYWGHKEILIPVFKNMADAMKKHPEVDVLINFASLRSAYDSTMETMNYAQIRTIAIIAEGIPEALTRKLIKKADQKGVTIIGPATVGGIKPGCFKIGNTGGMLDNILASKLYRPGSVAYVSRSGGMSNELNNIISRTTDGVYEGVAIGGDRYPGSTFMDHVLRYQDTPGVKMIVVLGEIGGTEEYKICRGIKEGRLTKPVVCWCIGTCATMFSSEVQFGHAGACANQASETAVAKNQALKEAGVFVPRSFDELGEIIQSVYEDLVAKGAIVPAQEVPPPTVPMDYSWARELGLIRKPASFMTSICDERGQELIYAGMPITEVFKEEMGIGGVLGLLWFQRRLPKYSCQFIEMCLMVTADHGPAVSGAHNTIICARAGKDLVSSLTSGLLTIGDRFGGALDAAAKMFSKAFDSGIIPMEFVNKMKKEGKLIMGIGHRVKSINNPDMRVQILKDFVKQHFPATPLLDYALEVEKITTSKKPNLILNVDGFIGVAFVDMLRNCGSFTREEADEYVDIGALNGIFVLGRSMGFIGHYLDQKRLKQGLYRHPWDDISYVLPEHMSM
# [5] = target: T2, ATP-citrate synthase (Mus musculus); experiment: In Vivo effect for the hypolipidemic activity on ATP-Citrate Lyase in CF1 mice after 16 days administered orally at a dose of 60 mg/kg; type: organism-based; set-up: dose 60 mg/kg; summary of the method: as §3
# Mus musculus [6] = experiment: Compound was evaluated for the hypolipidemic activity in CF1 male mice at a dose of 60 mg/kg orally for Serum triglyceride at 16th day; type: functional; settings: route oral
# Summary of the method: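 CF1 male mice dosed orally at 10–60 mg/kg per day, with 1% CMC as the vehicle control; N = 6 per group. Serum cholesterol was read on days 9 and 16 and serum triglyceride on day 16. Liver lipids were extracted on day 16 and assayed for cholesterol, triglyceride, neutral lipid, phospholipid and protein. Values are given as % of control ± SD.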
# Rattus norvegicus [7] = experiment: Compound was evaluated for the hypolipidemic activity at 20 mg/kg per day orally for 14 days on phospholipids content in rat VLDL; type: functional; settings: route oral
# Summary of the method: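 Male Sprague–Dawley rats (~300 g) were dosed orally each day. Blood was drawn from the abdominal vein. Lipoprotein fractions (chylomicron, VLDL, LDL, HDL) were separated by the Hatch–Lees and Havel methods. Each fraction was assayed for cholesterol, triglyceride (enzymatic kit), neutral lipids, phospholipids and Lowry protein. Values are % of 1% CMC vehicle control, N = 6.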
# Mus musculus [8] = species on record: Mus musculus; experiment: In Vitro evaluation for the CF1 liver enzyme activity on Hepatic lipoprotein lipase at concentration 100 uM; type: functional; summary of the method: as §2
# Rattus norvegicus [9] = experiment: Compound was evaluated for the hypolipidemic activity at 20 mg/kg per day orally for 14 days on triglycerides content in rat small intestine.; type: functional; settings: route oral
# Summary of the method: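 Male Sprague–Dawley rats were dosed orally for 14 days. Liver, small intestine and a 24-h fecal collection were lipid-extracted. Extracts were assayed for cholesterol (modified Liebermann–Burchard), triglyceride (enzymatic kit), neutral lipids, phospholipids and protein. Values are % of 1% CMC vehicle control, mean ± SD, N = 6.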
smiles,measurement,setting,value
COc1ccc(C2C(=O)c3ccccc3C2=O)cc1 [ANISINDIONE],Control,[1],94%
same,Control,Mus musculus [2],36%
same,Control,[3],48%
same,Control,[4],52%
same,Control,[5],93%
same,Control,Mus musculus [6],67%
same,Control,Rattus norvegicus [7],128%
same,Control,Mus musculus [8],94%
same,Control,Rattus norvegicus [9],89%
